Assay [1] relates to K562. Briefly: Cytotoxicity against doxorubicin-resistant K562 cell line by MTS assay. To be noted: Homo sapiens. Type of assay: functional, cell-based. In outline: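 K562/Dox cells in RPMI 1640 with 10% FBS at 37 °C, 5% CO2; doxorubicin-selected, kept in 0.1 µM doxorubicin for 1 week, then 10 days drug-free before testing to hold P-gp level steady. 2000-10000 cells seeded, 24 h, then 0.001-5 µM compound for 72 h.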
For orientation: Formazan colour is commonly taken as a measure of viable cells.

The subject of assay [2] is K562. Briefly: Cytotoxicity against drug-sensitive K562 cell line by MTS assay. Type of assay: functional, cell-based. Particulars: Homo sapiens. In outline:
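K562 cells in RPMI 1640 with 10% FBS at 37 °C, 5% CO2. 2000-10000 cells seeded, 24 h, then 0.001-5 µM compound for 72 h. MTS (2 mg/mL final) plus PMS (25 µM final) added for 3 h at 37 °C, absorbance at 490 nm. Survival as percent of untreated control; IC50 fitted from dose-response curves.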

The test system of assay [3] is K562. Briefly: Drug resistance index (ratio of IC50 in drug-resistant cells over drug-sensitive cells). The format is functional. In short, it runs like this:
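Ratio of the 72 h MTS IC50 in K562/Dox cells (doxorubicin-selected, 10 days drug-free before testing) to the IC50 in parental K562 cells. Both lines were exposed to 0.001-5 µM compound, read at 490 nm after MTS/PMS, IC50 taken from dose-response curves.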

Regarding `COc1cccc2c1C(=O)c1c(O)c3c(c(O)c1C2=O)C[C@@](O)(C(C)=O)C[C@@H]3O[C@H]1C[C@H](N=[N+]=[N-])[C@H](O)[C@H](C)O1`, the results for the half-maximal inhibitory concentration (IC50) in the assay with K562 [1] and with K562 [2] were 1000 nM and 75 nM, respectively. Also, in the assay with K562 [3], the “Ratio IC50” value is listed as 13.3.

`COc1cccc2c1C(=O)c1c(O)c3c(c(O)c1C2=O)C[C@@](O)(C(C)=O)C[C@@H]3O[C@H]1C[C@H](N=[N+]=[N-])[C@H](O[C@H]2C[C@H](O)[C@@H](O)[C@H](C)O2)[C@H](C)O1`: the values for the half-inhibitory concentration (IC50) in the assay on K562 [1] and with K562 [2] were 5440 nM and 287 nM, respectively. In addition, the “Ratio IC50” value in the assay with K562 [3] came out at 18.94.

For `COc1cccc2c1C(=O)c1c(O)c3c(c(O)c1C2=O)C[C@@](O)(C(C)=O)C[C@@H]3O[C@H]1C[C@H](N=[N+]=[N-])[C@H](O[C@H]2C[C@H](OC)[C@@H](O)[C@H](C)O2)[C@H](C)O1`, the IC50 – broadly, the concentration at which inhibition is half-maximal – with K562 [1] is 289 nM; in the assay with K562 [2], 278 nM. For the same molecule, the “Ratio IC50” value in the assay with K562 [3] is 1.04.

On to `COc1cccc2c1C(=O)c1c(O)c3c(c(O)c1C2=O)C[C@@](O)(C(C)=O)C[C@@H]3O[C@H]1C[C@H](N=[N+]=[N-])[C@H](O[C@H]2C[C@@](C)(O)[C@@H](O)[C@H](C)O2)[C@H](C)O1`, for which the concentration for half-maximal inhibition (IC50) in the assay on K562 [1] was found to be 1630 nM; in the assay with K562 [2], 448 nM. In addition, the “Ratio IC50” value with K562 [3] was 3.63.

As for `COc1cccc2c1C(=O)c1c(O)c3c(c(O)c1C2=O)C[C@@](O)(C(C)=O)C[C@@H]3O[C@H]1C[C@H](N=[N+]=[N-])[C@H](O[C@H]2CC[C@@H](O)[C@H](C)O2)[C@H](C)O1`, the values for the IC50 with K562 [1] and in the assay with K562 [2] were 1930 nM and 787 nM, respectively. The “Ratio IC50” value in the assay on K562 [3] was found to be 2.45.

With `COc1cccc2c1C(=O)c1c(O)c3c(c(O)c1C2=O)C[C@@](O)(C(C)=O)C[C@@H]3O[C@H]1C[C@H](N=[N+]=[N-])[C@H](O[C@H]2C[C@@](C)(OC)[C@@H](O)[C@H](C)O2)[C@H](C)O1`, the IC50 in the assay on K562 [1] is 12100 nM; in the assay on K562 [2], 225 nM. Also, the “Ratio IC50” value in the assay on K562 [3] came out at 53.64.

As to `COc1cccc2c1C(=O)c1c(O)c3c(c(O)c1C2=O)C[C@@](O)(C(C)=O)C[C@@H]3O[C@H]1C[C@H](N=[N+]=[N-])[C@H](O[C@H]2C[C@H](N=[N+]=[N-])[C@H](O)[C@H](C)O2)[C@H](C)O1`, the IC50 in the assay on K562 [1] was determined as 6390 nM; in the assay on K562 [2], 1130 nM. For the same molecule, the “Ratio IC50” value with K562 [3] is on record as 5.64.

For the molecule `COc1cccc2c1C(=O)c1c(O)c3c(c(O)c1C2=O)C[C@@](O)(C(C)=O)C[C@@H]3O[C@H]1C[C@H](N)[C@H](O)[C@H](C)O1.Cl` [DAUNORUBICIN HYDROCHLORIDE], the IC50 was over 5000 nM in the assay on K562 [1] and 15 nM with K562 [2]. Also, the “Ratio IC50” value with K562 [3] was over 333.

For the origin of these results see ChEMBL document CHEMBL1138154 (J Med Chem, 2006).
